Measured values reported in paper PMC3567311 (ACS chemical biology, 2012).
Where two headings read alike, the source gives them in different places.

Experiments:
[1] = target: T1, Kvβ1 (Rattus norvegicus, UniProt P63144, C7A); assay: inside-out patch clamp dose-response; type: cell-based
[2] = target: T2, Kvβ2 (Rattus norvegicus, UniProt P62483, W272A); assay: scintillation proximity assay, competition with 3H-cortisone; settings: read-out: % reduction of cortisone binding at 250 μM
T2 sequence (P62483 36-361 W272A): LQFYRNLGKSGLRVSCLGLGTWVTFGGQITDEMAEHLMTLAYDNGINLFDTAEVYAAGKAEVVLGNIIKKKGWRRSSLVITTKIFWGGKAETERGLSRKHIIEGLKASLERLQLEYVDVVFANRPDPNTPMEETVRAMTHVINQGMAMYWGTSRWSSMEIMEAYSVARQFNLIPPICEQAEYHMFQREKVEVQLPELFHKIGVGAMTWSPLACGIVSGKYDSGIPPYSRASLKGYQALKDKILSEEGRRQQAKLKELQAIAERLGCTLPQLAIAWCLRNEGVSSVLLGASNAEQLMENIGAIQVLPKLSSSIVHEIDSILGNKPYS

[3] = target: T1, Kvβ1; assay: inside-out patch clamp dose-response; type: cell-based; remark: listed apart in the source
Method in brief: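 Inside-out patches from Xenopus oocytes injected with mixed mRNAs of rat Kv1.1 and rat Kvβ1 (Cys7→Ala), or with a Kvβ1-Kv1.1 fused chimera. Currents elicited by stepping from −80 mV to +60 mV for 400 ms. Test compound was dissolved in DMSO, diluted into internal buffer (final 1% DMSO) and perfused at several concentrations. ΔIss = rise in steady-state current as a fraction of initial inactivating current. EC50 taken from the dose-response curve.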

[4] = target: T2, Kvβ2; type: binding
[5] = target: T2, Kvβ2; assay: scintillation proximity assay, competition with 3H-cortisone; settings: read-out: % reduction of cortisone binding at 250 μM; remark: listed apart in the source

T1 sequence (P63144 whole entry C7A): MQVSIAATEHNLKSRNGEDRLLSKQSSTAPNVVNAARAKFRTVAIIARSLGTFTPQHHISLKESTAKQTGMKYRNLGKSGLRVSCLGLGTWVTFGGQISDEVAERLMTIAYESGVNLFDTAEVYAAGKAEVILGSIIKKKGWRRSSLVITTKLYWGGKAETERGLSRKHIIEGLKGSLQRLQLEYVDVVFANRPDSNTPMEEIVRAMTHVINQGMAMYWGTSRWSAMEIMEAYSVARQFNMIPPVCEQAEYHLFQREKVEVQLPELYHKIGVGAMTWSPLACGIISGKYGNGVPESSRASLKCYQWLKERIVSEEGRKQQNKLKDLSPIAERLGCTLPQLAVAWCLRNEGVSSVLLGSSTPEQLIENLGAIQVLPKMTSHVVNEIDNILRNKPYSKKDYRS
T1 sequence (P10499 whole entry partner): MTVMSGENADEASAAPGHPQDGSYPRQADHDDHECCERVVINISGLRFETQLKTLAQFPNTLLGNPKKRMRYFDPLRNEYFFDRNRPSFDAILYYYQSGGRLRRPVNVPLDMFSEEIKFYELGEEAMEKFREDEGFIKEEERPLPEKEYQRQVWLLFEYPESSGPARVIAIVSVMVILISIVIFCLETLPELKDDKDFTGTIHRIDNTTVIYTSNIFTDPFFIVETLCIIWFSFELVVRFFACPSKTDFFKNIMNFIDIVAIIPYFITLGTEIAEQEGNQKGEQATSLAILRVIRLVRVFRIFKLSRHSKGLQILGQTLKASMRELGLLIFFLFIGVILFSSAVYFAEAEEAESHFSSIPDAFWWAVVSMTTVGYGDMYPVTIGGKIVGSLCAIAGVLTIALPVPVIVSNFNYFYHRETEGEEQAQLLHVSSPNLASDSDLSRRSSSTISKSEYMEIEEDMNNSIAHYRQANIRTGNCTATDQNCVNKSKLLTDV

| SMILES | EC50 [1] [µM] | inhibition at 250 µM [2] [%] | EC50 [3] [µM] | Ki [4] [µM] | inhibition at 250 µM [5] [%] |
| --- | --- | --- | --- | --- | --- |
| CC(=O)OCC(=O)[C@@]1(O)CC[C@H]2[C@@H]3CCC4=CC(=O)CC[C@]4(C)[C@H]3C(=O)C[C@@]21C [cortisone 21-acetate] | 9 ± 1.1 | 95 ± 0.2 | – | – | – |
| C[C@]12CCC(=O)C=C1CC[C@@H]1[C@@H]2C(=O)C[C@@]2(C)[C@H]1CC[C@]2(O)C(=O)CO [cortisone] | – | – | 46 | 30 ± 10 | – |
| CCC(=O)O[C@]1(C(=O)SCF)[C@H](C)C[C@H]2[C@@H]3C[C@H](F)C4=CC(=O)C=C[C@]4(C)[C@@]3(F)[C@@H](O)C[C@@]21C [fluticasone propionate] | 0.037 ± 0.0011 | – | – | – | 98 ± 0.1 |
